Source: ChEMBL document CHEMBL2146388, “Sinularosides A and B, bioactive 9,11-secosteroidal glycosides from the South China Sea soft coral Sinularia humilis Ofwegen” (J Nat Prod, 2012)
Active and inactive are the calls of the source. The calls are words filed in the database; no cut-off is given here.

Experiments:
[1] = tested on: HepG2; assay: Cytotoxicity against human HepG2 cells by MTT assay; assay type: functional, cell-based
How it was run: (§1)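 Growth inhibition is read colorimetrically by a modified MTT method on HepG2 or Caco-2 cells. Adriamycin is the positive control. IC50 is reported.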

[2] = tested on: Caco-2; assay: Cytotoxicity against human Caco2 cells by MTT assay; assay type: functional, cell-based; how it was run: as §1
[3] = tested on: Zymoseptoria tritici; assay: Antifungal activity against Septoria tritici assessed as zone of inhibition at 0.05 mg by agar diffusion method; assay type: functional; settings: read-out: IZ
How it was run: (§2)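 Fungi are grown on MPY medium. A 9 mm sterile filter disk is loaded with 0.05 mg of compound (50 μL of a 1.0 mg/mL acetone solution), laid on the agar, and then sprayed with a fungal suspension. The inhibition zone is scored, with an acetone control.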

[4] = tested on: Microbotryum violaceum; assay: Antifungal activity against Microbotryum violaceum assessed as zone of inhibition at 0.05 mg by agar diffusion method; assay type: functional; settings: read-out: IZ; how it was run: as §2
[5] = tested on: Priestia megaterium; assay: Antibacterial activity against Bacillus megaterium assessed as zone of inhibition at 0.05 mg by agar diffusion method; assay type: functional; settings: read-out: IZ
How it was run: (§3)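 Compound is dissolved in acetone at 1.0 mg/mL, and 0.05 mg is applied to a sterile 9 mm filter disk. The disk is placed on NB agar and sprayed with a bacterial suspension. Read-out is the inhibition zone around the disk. Acetone serves as the solvent control.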

[6] = tested on: Escherichia coli; assay: Antibacterial activity against Escherichia coli assessed as zone of inhibition at 0.05 mg by agar diffusion method; assay type: functional; settings: read-out: IZ; how it was run: as §3
[7] = tested on: [Chlorella] fusca; assay: Antimicrobial activity against Chlorella fusca assessed as zone of inhibition at 0.05 mg by agar diffusion method; assay type: functional; settings: Scenedesmus fuscus; read-out: IZ
How it was run: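 The microalga Chlorella fusca is tested on CP medium. A sterile 9 mm paper disk carries 0.05 mg of compound from a 1.0 mg/mL acetone solution and is placed on the agar, which is then sprayed with the algal suspension. The zone of growth inhibition is recorded, with acetone as control.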

| SMILES | IC50 [1] | IC50 [2] | zone of inhibition at 50 µg/disc [3] | zone of inhibition at 50 µg/disc [4] | zone of inhibition at 50 µg/disc [5] | zone of inhibition at 50 µg/disc [6] | growth inhibition (GI) [1] | zone of inhibition at 50 µg/disc [7] | growth inhibition (GI) [2] |
| --- | --- | --- | --- | --- | --- | --- | --- | --- | --- |
| COc1cccc2c1C(=O)c1c(O)c3c(c(O)c1C2=O)C[C@@](O)(C(=O)CO)C[C@@H]3O[C@H]1C[C@H](N)[C@H](O)[C@H](C)O1 [DOXORUBICIN] | 2700 nM | 2700 nM |  |  |  |  |  |  |  |
| CC(=O)N1CCN(c2ccc(OCC3COC(Cn4ccnc4)(c4ccc(Cl)cc4Cl)O3)cc2)CC1 (configuration not stated) [KETOCONAZOLE] |  |  | 14 mm | 15 mm |  |  |  |  |  |
| CC1(C)S[C@@H]2[C@H](NC(=O)Cc3ccccc3)C(=O)N2[C@H]1C(=O)O [PENICILLIN G] |  |  |  |  | 28 mm | 20 mm |  |  |  |
| C=C(CC[C@@H](C)[C@H]1CC[C@@H]([C@@H]2CC=C3C[C@@H](O[C@@H]4O[C@@H](C)[C@@H](O)[C@@H](O)[C@@H]4O)CC[C@]3(C)C2=O)[C@]1(C)CCO)C(C)C [SINULAROSIDE A] |  |  | 14 mm | 17 mm | 30 mm | 0 mm | inactive | 12 mm | inactive |
| C=C(CC[C@@H](C)[C@H]1CC[C@@H]([C@@H]2CC=C3C[C@@H](O[C@@H]4O[C@@H](C)[C@@H](OC(C)=O)[C@@H](O)[C@@H]4O)CC[C@]3(C)C2=O)[C@]1(C)CCO)C(C)C [SINULAROSIDE B] |  |  | 15 mm | 17 mm | 30 mm | 0 mm | inactive | 14 mm | inactive |
| CN[C@@H]1[C@H](O[C@H]2[C@H](O[C@H]3[C@H](O)[C@@H](O)[C@H](N=C(N)N)[C@@H](O)[C@@H]3N=C(N)N)O[C@@H](C)[C@]2(O)C=O)O[C@@H](CO)[C@H](O)[C@H]1O [STREPTOMYCIN] |  |  |  |  | 30 mm | 25 mm |  |  |  |
